Among the data in ChEMBL document CHEMBL1140321, “Synthesis and biological evaluation of acyclic 3-[(2-hydroxyethoxy)methyl] analogues of antiviral furo- and pyrrolo[2,3-d]pyrimidine nucleosides” (J Med Chem, 2005) are EC50, MCC and CC50 values, retold here.

For assay [1], the system named is CCRF-CEM. Briefly: Concentration required to inhibit human immunodeficiency virus-2 (strain ROD) induced cytopathogenicity in CEM cells by 50%. Format: functional, cell-based. The essentials:
(§1)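 Human CEM cells (~3 × 10^5 cells/cm³) were infected with 100 CCID50/mL of HIV-1(IIIB) or HIV-2(ROD) and seeded into wells with compound dilutions. After 4 days at 37 °C, HIV-induced giant-cell formation was examined microscopically and EC50 was taken as the concentration giving 50% inhibition.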
In general terms: Damage to the host cells serves as the signal in cytopathic effect assays.

Assay [2] concerns HEL. Briefly: Concentration required to inhibit vaccinia virus induced cytopathogenicity in HEL cells by 50%. Format: functional, cell-based. To be noted: Homo sapiens.
Assay [3] has as its system HEL. Briefly: Concentration required to cause a microscopically visible alteration of cell morphology in HEL cells. The following applies: Homo sapiens. Format: functional.
The subject of assay [4] is HEL. The experiment in a line: Concentration required to inhibit vesicular stomatitis virus induced cytopathogenicity in HEL cells by 50%. The following applies: Homo sapiens. Format: functional, cell-based.
Assay [5] has as its system HEL. The experiment in a line: Concentration required to inhibit Varicella-Zoster virus (strain 07/1) induced cytopathogenicity in HEL cells by 50%. Format: functional, cell-based. The following applies: Homo sapiens.
Assay [6] concerns HEL. The experiment in a line: Concentration required to inhibit Varicella-Zoster virus (strain OKA) induced cytopathogenicity in HEL cells by 50%. Format: functional, cell-based. To be noted: Homo sapiens.
The subject of assay [7] is HEL. The experiment in a line: Concentration required to inhibit cell proliferation in HEL cells by 50%. Format: functional. To be noted: Homo sapiens.
For assay [8], the system named is HEL. The experiment in a line: Concentration required to inhibit herpes simplex virus type 2 induced cytopathogenicity in HEL cells by 50%. Format: functional, cell-based. To be noted: Homo sapiens.
In assay [9] the test system is HEL. Briefly: Concentration required to inhibit human cytomegalovirus strain Davis induced cytopathogenicity in HEL cells by 50%. Format: functional, cell-based.
Assay [10] deals with HEL. Briefly: Concentration required to inhibit human cytomegalovirus strain AD169 induced cytopathogenicity in HEL cells by 50%. Format: functional, cell-based.
The test system of assay [11] is HEL. Briefly: Concentration required to inhibit herpes simplex virus type 1 induced cytopathogenicity in HEL cells by 50%. Format: functional, cell-based. To be noted: Homo sapiens.
The test system of assay [12] is CCRF-CEM. Briefly: Concentration required to inhibit human immunodeficiency virus-1 (strain IIIb) induced cytopathogenicity in CEM cells by 50%. Format: functional, cell-based. The essentials:
as §1

Assay [13] relates to HEL. The experiment in a line: Concentration required to inhibit HEL cell proliferation by 50%. Format: functional. To be noted: Homo sapiens.

Some results are limits rather than exact numbers.

One may read the EC50 as the concentration that produces a half-maximal response. Low readings indicate a more potent agent, high ones a less potent agent. One may read the CC50 as the concentration giving 50% cytotoxicity. Higher therefore signals better tolerance by the cells. With `CCCCCCCCCCCc1cc2cn(COCCO)c(O)nc-2n1`, the EC50 in the assay with CCRF-CEM [1] was over 10 µM; in the assay on HEL [2], over 40 µM; in the assay on HEL [4] it was over 40 µM; in the assay on HEL [5], 10 µM; with HEL [6] it was 16 µM; in the assay on HEL [8], over 40 µM. Moreover, the EC50 in the assay on HEL [9] was over 16 µM; in the assay with HEL [10], over 16 µM; in the assay with HEL [11], over 40 µM; with CCRF-CEM [12], over 10 µM. Further, in the assay with HEL [3], the MCC came to 80 µM. In the assay on HEL [7], this compound registered a CC50 of 41 µM.
As for `CCCCCC#Cc1cc2cn(COCCO)c(=O)nc2o1`, the EC50 in the assay with CCRF-CEM [1] was over 50 µM; in the assay with HEL [2], over 200 µM; in the assay with HEL [4] it was over 200 µM; in the assay on HEL [5], over 50 µM; with HEL [6], over 50 µM; with HEL [8], over 200 µM. Besides, the EC50 with HEL [9] is 58 µM; in the assay with HEL [10], over 20 µM; in the assay on HEL [11], over 200 µM; in the assay on CCRF-CEM [12], over 50 µM. The compound further showed an MCC in the assay on HEL [3] of at least 100 µM. This compound also yielded a CC50 in the assay on HEL [7] of over 50 µM.
For `CCCCC#Cc1cc2cn(COCCO)c(=O)nc2o1`, the EC50 with CCRF-CEM [1] is over 50 µM; in the assay with HEL [2], over 200 µM; in the assay on HEL [4], over 200 µM; in the assay with HEL [5], over 50 µM; with HEL [6] it was over 50 µM; in the assay on HEL [8], over 200 µM. Moreover, the EC50 is over 100 µM in the assay on HEL [9], over 100 µM in the assay with HEL [10], over 200 µM in the assay on HEL [11] and over 50 µM in the assay on CCRF-CEM [12]. In the assay on HEL [3], the MCC is over 100 µM. The compound further came in with a CC50 in the assay with HEL [7] of over 50 µM.
Consider `CCCCCCCCC#Cc1cc2cn(COCCO)c(=O)nc2o1`, for which the 50% effective concentration (EC50) was over 10 µM in the assay on CCRF-CEM [1]; over 40 µM with HEL [2]; over 40 µM in the assay on HEL [4]; 8.5 µM with HEL [5]; over 5 µM in the assay on HEL [6]; over 40 µM in the assay with HEL [8]. Besides, the concentration for a half-maximal effect (EC50) is 5.2 µM with HEL [9], over 4 µM in the assay with HEL [10], over 40 µM with HEL [11] and over 10 µM with CCRF-CEM [12]. This compound displayed an MCC in the assay with HEL [3] of at least 20 µM. In the assay with HEL [7], this compound came in with a CC50 of 42 µM.
Take `CCCCCCCCCC#Cc1cc2cn(COCCO)c(=O)nc2o1`: the 50% effective concentration (EC50) is over 10 µM in the assay with CCRF-CEM [1]; over 40 µM in the assay with HEL [2]; over 40 µM in the assay with HEL [4]; 7.1 µM in the assay on HEL [5]; 2.6 µM in the assay on HEL [6]; over 40 µM in the assay with HEL [8]. Moreover, the EC50 in the assay with HEL [9] is 5.2 µM; in the assay on HEL [10], over 4 µM; in the assay with HEL [11], over 40 µM; in the assay with CCRF-CEM [12], over 10 µM. In the assay on HEL [3], the MCC is at least 20 µM. Besides, the 50% cytotoxic concentration (CC50) in the assay with HEL [7] is over 50 µM.
In the case of `C#Cc1cn(COCCO)c(=O)[nH]c1=O`, the EC50 with CCRF-CEM [1] is over 250 µM; with HEL [2] it was over 400 µM; in the assay on HEL [4], over 400 µM; in the assay with HEL [5], over 400 µM; with HEL [6] it was over 400 µM; with HEL [8], over 400 µM. Besides, the EC50 in the assay with HEL [9] was over 400 µM; in the assay with HEL [10] it was over 400 µM; with HEL [11], over 400 µM; in the assay on CCRF-CEM [12], over 250 µM. The compound also yielded an MCC in the assay with HEL [3] of over 400 µM. This compound displayed a 50% cytotoxic concentration (CC50) in the assay on HEL [13] of over 200 µM.
Regarding `CCCCCCCC#Cc1cc2cn(COCCO)c(=O)nc2o1`, the 50% effective concentration (EC50) in the assay with CCRF-CEM [1] is over 10 µM; in the assay with HEL [2], over 40 µM; in the assay on HEL [4], over 40 µM; in the assay with HEL [5], over 20 µM; in the assay on HEL [6], over 20 µM; with HEL [8], over 40 µM. The concentration for a half-maximal effect (EC50) with HEL [9] is over 20 µM; with HEL [10] it was over 20 µM; in the assay with HEL [11], over 40 µM; in the assay on CCRF-CEM [12], over 10 µM. Also, in the assay on HEL [3], the MCC turned out to be 200 µM. This compound displayed a CC50 with HEL [7] of over 50 µM.
For the compound `O=c1[nH]c(=O)n([C@H]2C[C@H](O)[C@@H](CO)O2)cc1/C=C/Br` [BRIVUDINE], the EC50 was over 50 µM with CCRF-CEM [1]; 60 µM in the assay with HEL [2]; over 500 µM with HEL [4]; over 108 µM in the assay with HEL [5]; 0.03 µM in the assay with HEL [6]; 300 µM in the assay on HEL [8]. Also, the 50% effective concentration (EC50) is over 100 µM in the assay on HEL [9], over 100 µM in the assay with HEL [10], 0.16 µM with HEL [11] and over 50 µM in the assay with CCRF-CEM [12]. For the same compound, in the assay on HEL [3], the MCC was over 400 µM. The same compound returned a 50% cytotoxic concentration (CC50) in the assay with HEL [7] of at least 400 µM.
